From PMC7069368 (MedChemComm, 2019)
Entries after “also recorded” stand apart in the source; their conditions may differ. Marks after values point to notes of the source that are not given here.

Key:
[1] = Thermodynamic solubility assay; assay type: physicochemical; conditions: in vitro ADME, data not shown
Method in brief: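 Solid test compound (0.2–0.5 mg) was saturated in PBS and shaken at 900 rpm, room temperature, for 48 h. It was centrifuged 30 min at 10 000×g, 23 °C. The supernatant was diluted 10–1000× in acetonitrile/H₂O (50/50) in two steps and quantified by LC-MS/MS.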

Caco-2 cell monolayers = assay: Caco-2 permeability; conditions: in vitro ADME, data not shown
Method in brief: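 Caco-2 monolayers (passage 94–105) were grown on permeable filters and used on day 21 after seeding. Filters were washed with pre-warmed HBSS. Drug solution (1 μM, prewarmed to 37 °C) was applied as donor to the apical or basolateral side. Both chambers were at pH 7.4.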

[2] = Ames test; cited from earlier work
HeLa cells = conditions: 10 μM compound; % of cell growth; data provided from previous studies ref 10, 11; cited from earlier work
Pharmacokinetics in mice = assay type: in vivo; conditions: mouse, PO 10 mg kg^–1 in lipid emulsion
Method in brief: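 Female C3H mice (9-week C3H/HeOuJ or 22-week C3H/HeJ, by compound) got 10 mg kg⁻¹ as a 100 μL gavage, three per dose and route. The vehicle was 55% capmul, 15% akomed, 15% ethanol and 15% cremophor, emulsified with lukewarm water. Tail-vein blood (20 μL) was taken at 0.5, 1, 2, 4, 8 and 24 h and mixed with acetonitrile. It was methanol-extracted and quantified against spiked blank mouse blood standards.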

[3] = test system: C. trachomatis serovar L2; assay: Reinfect assay; assay type: cell-based, Chlamydia trachomatis
Method in brief: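 HeLa 229 cells were infected with serovar L2 EBs in HBSS at MOI 0.3–0.5. Test compound (2.5 or 1 μM in RPMI) was added at 1 h, then incubated 44–48 h. Cells were lysed with cold water, and EBs in SPG were 10-fold serially diluted onto fresh HeLa cells. After 44–46 h, cells were methanol-fixed and stained (anti-Chlamydia/FITC, DAPI). IFUs were counted by automated microscopy and given as % of DMSO control. Three independent experiments, duplicates.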

C. trachomatis serovar D = assay: C. trachomatis in vivo infection model; parameters: species or system mouse
Method in brief: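 Female C3H/HeJ mice, 8 weeks old, got 2.4 mg medroxyprogesterone acetate s.c. 10 and 3 days pre-infection. Vaginal mucus was swabbed away before intravaginal inoculation (5000 […], 10 μL SPG), with 30 min inverted under anaesthesia. Gavage of 100 μL of 2.33 mg mL⁻¹ in capmul/akomed/cremophor/EtOH water emulsion (n=9), vehicle alone (n=9), or 2 mg mL⁻¹ doxycycline (n=6) began at 10 h, then every 12 h for 7 days.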

SMILES | Mutagenic potential [2] | HeLa viability 10 μM (%) (HeLa cells) | Oral uptake / oral data (in words) (Pharmacokinetics in mice) | also measured
Nc1c(Cc2cccc3ccccc23)c(C2CC2)c2n(c1=O)C(C(=O)Nc1ccccc1)CS2 (stereo not drawn) [Compound 2] | no mutagenic potential | 101 ± 3 ^a % | – | Solubility (in words) [1]: poor solubility; Permeability (in words) (Caco-2 cell monolayers): moderate permeability
Nc1c(Cc2cccc3ccccc23)c(C2CC2)c2n(c1=O)C(n1cc(-c3ccccc3)nn1)CS2 (stereo not drawn) [Compound 3] | no mutagenic potential | 105 ± 4 ^a % | too low to be able to be quantified | –
COc1c(Cc2cccc(C)c2C)cc(=O)n2c1SCC2C(=O)Nc1cc(C)cc(F)c1 (stereo not drawn) [Compound 18, 7-(2,3-Dimethylbenzyl)-N-(3-fluoro-5-methylphenyl)-8-methoxy-5-oxo-2,3-dihydrothiazolo[3,2-a]pyridine-3-carboxamide] | – | – | too low to allow for proper determination of pharmacokinetic parameters; also recorded: too low to be able to be quantified | –
O=C(Nc1ccccc1)C1CSc2c(C3CC3)c(Cc3cccc4ccccc34)cc(=O)n21 (stereo not drawn) [Compound 24, 8-cyclopropyl-7-(naphthalen-1-ylmethyl)-5-oxo-N-phenyl-3,5-dihydro-2H-thiazolo[3,2-a]pyridine-3-carboxamide] | – | 100 ± 4 ^a % | – | –
CS(=O)(=O)Nc1c(Cc2cccc3ccccc23)cc(=O)n2c1SCC2C(=O)Nc1ccccc1 (stereo not drawn) [Compound 30, 8-(Methylsulfonamido)-7-(naphthalen-1-ylmethyl)-5-oxo-N-phenyl-2,3-dihydrothiazolo[3,2-a]pyridine-3-carboxamide] | – | – | – | Concentrations inhibiting C. trachomatis infectivity (in words) [3]: low micromolar concentrations; Effect on vaginal C. trachomatis infection (IFUs per vaginal swab) (C. trachomatis serovar D; C3H/HeJ mice, 10 mg kg^–1 oral gavage twice a day for 7 days): the course of infection was not improved; also recorded: did not affect vaginal C. trachomatis infection; Tolerability (vital signs) (C. trachomatis serovar D; mice, 10 mg kg^–1 oral gavage twice a day): no negative vital signs
